From PubChem BioAssay
This is a sample that favours compounds with a hit; in the whole collection about 3.5% have one here.
RGS4 inh = human RGS4 inhibition. 0.45% of 310,000 active. B-score at 10 µM. HEK293 M3R/RGS4 inducible, Fluo-4 calcium flux; active compounds read high; triggered by carbachol at its EC20. P49798. AID 463165;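 active = B-score, a plate-corrected calcium signal, over three deviations above library mean, with baseline fluorescence within five deviations of library mean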;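 also: RGS4 expression induced by doxycycline in cells with stable M3 receptor; B-score is computed from the integrated fluorescence ratio over baseline after carbachol; higher B-score means a larger calcium signal and so more RGS4 inhibition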
Target sequence (P49798 whole entry, looked up): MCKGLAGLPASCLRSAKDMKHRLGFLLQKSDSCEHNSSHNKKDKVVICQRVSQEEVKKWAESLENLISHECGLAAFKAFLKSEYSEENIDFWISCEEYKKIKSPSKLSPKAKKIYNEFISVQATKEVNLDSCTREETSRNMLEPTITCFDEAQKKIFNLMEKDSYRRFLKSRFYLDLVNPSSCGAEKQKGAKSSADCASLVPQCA
MrgX1 antagonist = blocks BAM8-22 activation of human MrgX1 receptor. MRGX1-HEK293 calcium flux, Fluo-4, BAM8-22 antagonism; active compounds read low. B-score at 10 µM. 1.3% of 310,000 active. AID 588676;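 active = calcium-response B-score plate-corrected more than 3 library SD below zero, starting fluorescence within 5 deviations, no agonist response on first addition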;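 also: peak minus trough fluorescence over baseline after final BAM8-22 challenge near maximal dose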
Target sequence (Q96LB2 whole entry, looked up): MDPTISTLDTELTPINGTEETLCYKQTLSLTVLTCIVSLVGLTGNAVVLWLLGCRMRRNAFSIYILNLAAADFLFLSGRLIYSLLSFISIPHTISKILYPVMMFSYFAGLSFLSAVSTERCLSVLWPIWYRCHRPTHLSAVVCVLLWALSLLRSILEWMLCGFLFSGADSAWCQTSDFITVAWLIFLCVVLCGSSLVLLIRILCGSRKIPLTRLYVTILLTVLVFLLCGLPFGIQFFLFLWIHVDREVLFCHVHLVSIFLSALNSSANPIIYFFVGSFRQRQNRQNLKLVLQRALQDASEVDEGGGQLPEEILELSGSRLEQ
MrgX1 PAM = human MrgX1 positive allosteric modulation, primary screen; MrgX1-HEK293, Fluo-4 calcium flux, FDSS; active compounds read high; B-score at 10 µM; 0.63% of 310,000 active; AID 588675;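 active = plate-corrected calcium response at least 3 library SD above typical, normal starting fluorescence, not activating the receptor alone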;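 also: compound read alongside a low EC10 to EC30 dose of BAM8-22 agonist; peak minus trough fluorescence over baseline measured at the second addition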
RGS4 act = RGS4 potentiation or activation; 0.92% of 310,000 active; HEK293 M3R/inducible RGS4, carbachol calcium flux Fluo4; active compounds read low; B-score at 10 µM;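 active = B-score of the integrated calcium signal more than 4 SD below the library mean, with starting fluorescence not abnormally high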;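 also: negative B-score means reduced calcium response which marks RGS4 activation or potentiation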
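Detection: kinetic calcium fluorescence imaging with Fluo4-AM dye, 2 µM / Material: HEK293 cells with stable M3R and inducible RGS4 / Schedule: recording 10 s baseline at 1 Hz, 100 s post-agonist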
MrgX1 ag = human MrgX1 receptor agonism, primary screen; MrgX1-HEK293 cells, Fluo-4 calcium fluorescence, agonist mode; active compounds read high; B-score at 10 µM; 0.44% of 310,000 active; AID 588627;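 active = calcium response B-score plate-corrected fluorescence ratio at least 3 library SD, with starting fluorescence B-score inside 5 SD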
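Material: HEK293 cells stably expressing human MrgX1 receptor | Quantity: 15,000 cells per well | Times: Cells plated overnight, dye loaded 0.5 h 37 °C, 0.5 h room temperature | Measured by: Kinetic Fluo-4 NW fluorescence of intracellular calcium | Control set: Positive and negative controls per plate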
RGS4 inh valid = validation of RGS4 inhibitors | shares compounds with RGS4 inh | HEK293 M3R/RGS4, carbachol calcium Fluo-4 fluorescence; carbachol added at its EC20; 0 = buffer wells, 100 = carbachol control | calcium response, % at 10 µM | 65% of 1,700 active | AID 492999;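 active = duplicate-averaged calcium response above the buffer-only control mean plus 5 SD of those controls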;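 also: integrated fluorescence ratio F max minus min over baseline F0; higher response in RGS4-induced cells means RGS4 inhibition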
RGS4 uninduced = checks RGS4 inhibitor effects in non-induced HEK293 M3R cells. shares compounds with RGS4 inh. carbachol calcium Fluo-4; submaximal (EC20) carbachol stimulus; buffer wells 0%, carbachol control wells 100%. activity (percent), % at 10 µM. 20% of 1,900 active. AID 493000; call rule not given here;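 also: RGS4 induction absent so cells express M3R without RGS4; higher means more calcium signal and flags a non-specific hit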
RGS4 inh ctr2 = second counter-screen for RGS4 inhibitors: non-induced cells without carbachol; shares compounds with RGS4 inh; HEK293 M3R/RGS4 non-induced, Fluo-4 calcium, no carbachol; normalised: buffer wells 0%, carbachol wells 100%; calcium response (agonist-mode artifact), % at 10 µM; 22% of 1,900 active; AID 493001;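 active = duplicate-averaged calcium rise in uninduced cells above buffer wells' mean plus 5 SD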
Of the large screens only hits and unclear results are named; the others gave an inactive call (follow-up assays come after a bar, where shown).

CCN(CC)P(c1n(C)cc[n+]1C)N(CC)CC	none
O=C1Nc2ccc(Br)cc2C(c2ccc(Cl)cc2)=NC1O (stereo unspecified)	none
O=C(N/N=C/c1c(O)n(Cc2ccccc2)c(=O)[nH]c1=O)c1ccncc1	none | RGS4 uninduced 34.5% | RGS4 inh ctr2 inactive
Cc1[nH]c2ccccc2c1C(=O)C(=O)N1CCC2(CC1)OCCO2	none
COc1ccc(OC)c(N2C(=O)/C(=C/c3ccco3)C(=O)NC2=S)c1	none
O=C1NC(=O)N(c2ccccc2)C(=O)/C1=C\c1ccc([N+](=O)[O-])s1	none
Cc1ccc(Sc2ccc(C=C3C(=O)N(C)C(=O)N(C)C3=O)o2)cc1	none | RGS4 inh valid inactive | RGS4 uninduced inactive | RGS4 inh ctr2 79.5%
O=C1NC(=S)N(c2ccccc2)C(=O)/C1=C/c1ccco1	none
CN(C)CCSCc1nnc2n1-c1ccc(Cl)cc1C(c1ccccc1Cl)=NC2	none
Cc1cccc(NP(=O)(Oc2ccccc2)Oc2ccccc2)c1C	none
O=C(N/N=C/c1c(O)n(Cc2ccc(F)cc2)c(=O)[nH]c1=O)c1ccccc1	none | RGS4 uninduced inactive | RGS4 inh ctr2 inactive
O=C1NC(=O)N(Cc2ccc(F)cc2)C(=O)/C1=C\C=C\c1ccco1	RGS4 inh 12.2, MrgX1 PAM 8.26 | RGS4 inh valid 10.5% | RGS4 uninduced inactive | RGS4 inh ctr2 12.5%
CCCc1[nH]nc2c1C1(C(=O)N(CC(N)=O)c3ccccc31)C(C(=O)OC)=C(N)O2 (stereo unspecified)	none | RGS4 inh valid inactive | RGS4 uninduced inactive | RGS4 inh ctr2 inactive
CNC(=O)OCc1n(C)cc[n+]1C	none
COc1cc2c(cc1O)C[C@H]1c3c(cc(O)c(OC)c3-2)CCN1C	none (no result: RGS4 inh, RGS4 act)
Cc1c(C(c2ccc(Br)cc2)c2c(O)c3ccccc3oc2=O)c(=O)n(-c2ccccc2)n1C (stereo unspecified)	none
O=C1NC(=O)C(=Cc2coc3ccc(O)cc3c2=O)C(=O)N1	RGS4 inh 5.3 | RGS4 inh valid 8.5% | RGS4 uninduced inactive | RGS4 inh ctr2 inactive
Cc1cccc(-n2c(O)c(/C=C3/C(c4ccccc4)=Nc4ccccc43)c(=O)[nH]c2=O)c1	MrgX1 ag 47.1 | RGS4 uninduced inactive | RGS4 inh ctr2 29.0%
Cc1nn(Cc2ccccc2)c(C)c1C=C1C(=O)NC(=S)NC1=O	RGS4 inh 13.8 | RGS4 inh valid 70.5% | RGS4 uninduced inactive | RGS4 inh ctr2 8.0%
O=C1NC(=S)NC(=O)C1=Cc1ccc(Br)s1	RGS4 inh 22.1 | RGS4 inh valid 78.0% | RGS4 uninduced inactive | RGS4 inh ctr2 18.0%
C=CCN1C(=O)NC(=O)/C(=C/C=C/c2ccccc2)C1=O	RGS4 inh 5.35 (no result: MrgX1 antagonist, MrgX1 PAM, MrgX1 ag) | RGS4 inh valid 25.5% | RGS4 uninduced inactive | RGS4 inh ctr2 18.5%
CN1CCc2nc(SCC(=O)OC(C)(C)C)c(C#N)cc2C1	none
Cc1ccc(N2C(=O)NC(=O)/C(=C\C=C\c3ccco3)C2=O)cc1	none | RGS4 uninduced inactive | RGS4 inh ctr2 11.5%
CCOC(=O)C(O)(c1ccc(N(C)C(=O)c2ccc(Cl)c(Cl)c2)cc1)C(F)(F)F (stereo unspecified)	none
CN1C(=O)C(=Cc2ccc(-c3cccc(Cl)c3)o2)C(=O)N(C)C1=O	RGS4 inh 5 | RGS4 inh valid 22.0% | RGS4 uninduced 34.0% | RGS4 inh ctr2 52.5%
Clc1ccc2sc(C3CCNCC3)nc2c1	none
O=C1NC(=S)N(c2ccccc2F)C(=O)/C1=C\c1cccs1	RGS4 inh 9.49 | RGS4 inh valid 33.5% | RGS4 uninduced inactive | RGS4 inh ctr2 inactive
CCOc1ccc(N2C(=O)/C(=C\c3cccs3)C(=O)NC2=S)cc1	none | RGS4 uninduced inactive | RGS4 inh ctr2 inactive
Cc1cc(C)cc(N2C(=O)NC(=O)/C(=C\C=C\c3ccco3)C2=O)c1	RGS4 inh 23.3 | RGS4 inh valid 59.0% | RGS4 uninduced 80.0% | RGS4 inh ctr2 36.0%
CCNC(=O)[C@H]1O[C@@H](n2cnc3c(N)ncnc32)[C@H](O)[C@@H]1O	RGS4 inh 9.75 | RGS4 inh valid 34.5% | RGS4 uninduced inactive | RGS4 inh ctr2 inactive
O=C1NC(=O)N(Cc2ccc(F)cc2)C(=O)/C1=C/c1cccs1	RGS4 inh 30.2 | RGS4 inh valid 15.0% | RGS4 uninduced inactive | RGS4 inh ctr2 inactive
CCC(=NCc1cccnc1)c1c(O)n(-c2ccc(Cl)cc2)c(=O)[nH]c1=O	none
CC(=O)N(C)CC#CCN1CCC(O)CC1	none
C=C1C(=O)O[C@@H]2C[C@@H](C)[C@@H]3C=CC(=O)[C@@]3(C)[C@@H](OC(=O)CC(=O)O[C@H]3[C@@H]4C(=C)C(=O)O[C@@H]4C[C@@H](C)[C@@H]4C=CC(=O)[C@]43C)[C@H]12	MrgX1 antagonist -5.32 | RGS4 uninduced inactive | RGS4 inh ctr2 11.0%
Cn1cccc1/C=C1/C(=O)NC(=S)N(Cc2ccc(F)cc2)C1=O	RGS4 inh 7.22, MrgX1 PAM 7.05 | RGS4 inh valid inactive | RGS4 uninduced inactive | RGS4 inh ctr2 inactive
CN1C(=O)C(=Cc2ccc(Sc3ccccc3)o2)C(=O)N(C)C1=O	RGS4 inh 26.5 | RGS4 inh valid 23.0% | RGS4 uninduced inactive | RGS4 inh ctr2 210.5%
CC1(C)CC(n2[nH]c(=O)c3c2NC(=O)CSC3c2ccccc2)CCO1 (stereo unspecified)	none
COc1cc2c(cc1/C=C/[N+](=O)[O-])OCO2	RGS4 inh 11.6 (no result: MrgX1 antagonist, MrgX1 PAM, MrgX1 ag) | RGS4 inh valid 36.5% | RGS4 uninduced 43.0% | RGS4 inh ctr2 73.5%
Cc1ccc2cc(CNCCc3ccccc3C)c(=O)[nH]c2c1	none
O=C1NC(=O)N(c2ccccc2)C(=O)/C1=C/C=C/c1ccco1	none
O=C1NC(=O)C(=Cc2ccc(-c3ccc(S(=O)(=O)N4CCOCC4)cc3)o2)C(=O)N1	none
Cc1ccc(N2C(=O)NC(=O)/C(=C/c3cnn(-c4ccc(C)cc4)c3)C2=O)cc1	RGS4 inh 4.76 | RGS4 inh valid 10.0% | RGS4 uninduced inactive | RGS4 inh ctr2 inactive
CCc1cc2c(s1)NC(=O)CN=C2c1cccs1	RGS4 inh 5.96 | RGS4 inh valid 24.5% | RGS4 uninduced 31.0% | RGS4 inh ctr2 inactive
Cc1cc(=O)oc2c(C)c(OCC(=O)N3CCN(Cc4ccccc4)CC3)ccc12	none
O=C(N/N=C/c1c(O)n(CCc2ccccc2)c(=O)[nH]c1=O)c1ccccc1	MrgX1 antagonist -5.42 | RGS4 inh valid inactive | RGS4 uninduced inactive | RGS4 inh ctr2 7.5%
CN1C(=O)C(=Cc2ccc(Sc3ccccc3)o2)C(=O)N(C)C1=S	none | RGS4 inh valid inactive | RGS4 uninduced inactive | RGS4 inh ctr2 8.5%
CNC(=S)N1CC2CC(C1)c1cccc(=O)n1C2 (stereo unspecified)	none
